Assay [1] deals with T1, Human immunodeficiency virus type 1 integrase (Human immunodeficiency virus 1, UniProt Q7ZJM1). The assay is described as follows: Inhibitory concentration against purified recombinant integrase by 3'-processing in vitro assay.
In assay [2] the target is T1, Human immunodeficiency virus type 1 integrase. The assay is described as follows: Inhibitory concentration against purified recombinant integrase by strand transfer in vitro assay.
Assay [3] has the same target. The assay can be described thus: Inhibitory concentration against purified recombinant integrase by 3'-processing in 3D search.
The target is the same in assay [4]. The assay can be described thus: (§1) Inhibitory concentration against purified recombinant integrase by strand transfer 3D search.
For assay [5], the target named is Human immunodeficiency virus type 1 integrase (Human immunodeficiency virus 1) (UniProt Q7ZJM1). The assay can be described thus: Percentage inhibition was obtained by performing in vitro assay on purified recombinant integrase by 3''-processing method at 100 micro g/mL (experiment 2). In a few lines:
(§2)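 Single concentration of 100 µg/mL tested. Recombinant HIV-1 integrase (200 nM final) preincubated with compound for 30 min at 30 °C in Mn2+/DMSO buffer, then reacted for 60 min with 20 nM 5′-32P-labeled 21-mer LTR duplex. Gel and phosphorimager quantitation of 19-mer 3′-processing and strand transfer products. %I = 100×[1−(D−C)/(N−C)], relative to DNA-alone and DNA+integrase controls.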

For assay [6] the target is unchanged. The assay can be described thus: Percentage inhibition was obtained by performing in vitro assay on purified recombinant integrase by strand transfer method at 100 micro g/mL (experiment 2). Summed up:
as §2

Assay [7] shares this target. The assay is described as follows: Percentage inhibition was obtained by performing in vitro assay on purified recombinant integrase by strand transfer method at 100 micro g/mL (experiment 1). Summed up:
as §2

The target is the same in assay [8]. The assay is described as follows: Percentage inhibition was obtained by performing in vitro assay on purified recombinant integrase by 3''-processing method at 100 micro g/mL (experiment 1). Summed up: as §2
For assay [9], the target named is T1, Human immunodeficiency virus type 1 integrase. The assay is described as follows: Inhibitory concentration against purified recombinant integrase by strand transfer in vitro assay (experiment 1). Summed up:
(§3)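 Recombinant wild-type HIV-1 integrase, final 200 nM, preincubated with inhibitor for 30 min at 30 °C. Buffer: 50 mM NaCl, HEPES/MOPS, 7.5 mM MnCl2 when specified, 10% DMSO, 10% glycerol, BSA, 2-mercaptoethanol. Then 20 nM 5′-32P-labeled 21-mer U5 LTR duplex (AE117/AE118) added for 60 min. Products separated on denaturing 20% urea gel and quantified by phosphorimager. 3′-processing (19-mer) and strand transfer products read in one reaction. IC50 read from plot of concentration vs percent inhibition, several concentrations.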

Assay [10] has the same target. The assay can be described thus: Inhibitory concentration against purified recombinant integrase by 3'-processing in 3D search (experiment 2). In a few lines:
as §3

The target is the same in assay [11]. The assay can be described thus: Inhibitory concentration against purified recombinant integrase by 3'-processing in vitro assay (experiment 1). In a few lines:
as §3

Assay [12] shares this target. The assay can be described thus: Inhibitory concentration against purified recombinant integrase by strand transfer in vitro assay (experiment 2). In a few lines:
as §3

For assay [13] the target is unchanged. The assay can be described thus: Inhibitory concentration against purified recombinant integrase by strand transfer 3D search (experiment 2). In a few lines:
as §3

Assay [14] shares this target. The assay is described as follows: Inhibitory concentration against purified recombinant integrase by strand transfer 3D search (experiment 1). In a few lines: as §3
For assay [15] the target is unchanged. The assay is described as follows: Inhibitory concentration against purified recombinant integrase by 3'-processing in vitro assay (experiment 2). In a few lines: as §3
The target is the same in assay [16]. The assay is described as follows: Inhibitory concentration against purified recombinant integrase by 3'-processing in 3D search (experiment 1). In a few lines:
as §3

The target is the same in assay [17]. Described as §1. In a few lines:
as §3
The source holds these as a separate data set.

Assay [18] shares this target. The assay can be described thus: Inhibitory concentration against purified recombinant integrase by strand transferrin vitro assay. In a few lines:
as §3

The values that follow come from ChEMBL document CHEMBL1129974, “Discovery of HIV-1 integrase inhibitors by pharmacophore searching” (J Med Chem, 1997).

T1 sequence (Q7ZJM1 whole entry): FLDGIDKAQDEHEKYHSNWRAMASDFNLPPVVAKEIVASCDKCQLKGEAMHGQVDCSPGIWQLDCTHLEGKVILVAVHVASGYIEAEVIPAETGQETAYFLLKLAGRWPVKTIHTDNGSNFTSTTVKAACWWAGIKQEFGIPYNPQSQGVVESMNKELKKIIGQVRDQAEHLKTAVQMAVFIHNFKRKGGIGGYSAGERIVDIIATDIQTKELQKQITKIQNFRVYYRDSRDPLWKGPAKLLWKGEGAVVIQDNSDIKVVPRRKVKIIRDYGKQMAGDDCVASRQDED
Chain of Human immunodeficiency virus type 1 integrase (Human immunodeficiency virus 1) (Q7ZJM1 as listed by the source): as the sequence (Q7ZJM1 whole entry) above

By IC50 is commonly meant the concentration at which inhibition is half-maximal. Consider `O=C(NCO)NCOCn1c(=O)n(CO)c(=O)n(CO)c1=O`, for which the half-maximal inhibitory concentration (IC50) in [1] was 5.3 µM; in assay [2], 5 µM; in assay [3] it was 5.29 µM; in assay [4] it was 4.98 µM.

For orientation: inhibition means the relative decrease from the control value, in per cent. Turning to `Cc1cc(CC(=O)NCCO)n(CCO)c(=O)c1`, the inhibition in assay [5] is 30.3%; in assay [6], 47.9%; in [7] it was 90.6%; in [8] it was 45.3%.

Turning to `O=C(NO)/C(CC(=O)c1ccc(O)cc1O)=N\O`, the IC50 in assay [9] is 16.5 µM; in assay [10], 70.8 µM; in assay [11], 29.9 µM; in [12] it was 35.8 µM; in assay [13] it was 35.8 µM; in assay [14], 16.5 µM. Moreover, the IC50 in assay [15] was 71.3 µM; in [16], 29.9 µM.

For `CCN(CC)CCCC(C)Nc1cc(F)cc2cccnc12` (stereo not given), the inhibition in assay [5] was found to be 41.2%; in [6] it was 48.9%; in assay [7] it was 27.6%; in assay [8], 36.5%.

On to `CCCCCCCCCCCCCCCCCCCN1CN(CO)CN(CO)C1=O`, for which the inhibition turned out to be 43.2% in [5], 69.7% in [6], 54.4% in [7] and 20.8% in assay [8].

For `O=c1ccc2cc(O[C@@H]3O[C@H](CO)[C@@H](O)[C@H](O)[C@H]3O)c(O)cc2o1`, the inhibition was determined as 29.6% in assay [5], 34.2% in assay [6], 67.7% in [7] and 40.8% in assay [8].

With `O=C(O)CNC(=O)c1ccccc1O`, the inhibition in assay [5] came to 33.3%; in [6], 33.3%; in assay [7] it was 25%; in assay [8] it was 28.9%.

On to `COc1cc2oc(-c3ccc(O)cc3)cc(=O)c2c(O)c1C1OC(CO)C(O)C(O)C1O` (stereo not given), for which the IC50 was 134 µM in assay [9]; 291 µM in assay [10]; 224 µM in assay [11]; 143 µM in [12]; 143 µM in [13]; 134 µM in assay [14]. In addition, the IC50 in [15] was 291 µM; in assay [16], 224 µM. For the same compound, the inhibition in assay [5] came out at 43.4%; in [6] it was 66.8%; in assay [7] it was 92.2%; in assay [8], 62.7%.

Consider `O=C(NN(CCO)CCO)c1ccccc1`, for which the inhibition in assay [5] came out at 43.9%; in [6], 69.9%; in [7], 52.4%; in assay [8] it was 25%.

Consider `O=C(CCCCC(=O)c1ccc(O)cc1O)OCCO`, for which the IC50 is 185 µM in assay [9]; 368 µM in assay [10]; 294 µM in assay [11]; 233 µM in [12]; 234 µM in assay [13]; 184 µM in assay [14]. Also, the IC50 in assay [15] was 367 µM; in assay [16] it was 294 µM.

As to `O=C(NNC(=O)c1ccccc1O)c1ccccc1O.O=C(NNCC(O)COc1ccccc1)c1ccccc1O` (stereo not given), the IC50 in assay [1] is 2 µM; in assay [2], 1.5 µM; in assay [3], 1.04 µM; in assay [4], 0.801 µM.

In the case of `O=C(N/N=C/c1ccccc1O)C(O)c1ccccc1` (stereo not given), the inhibition in assay [5] was 45.8%; in assay [6] it was 70.2%; in assay [7], 77.9%; in assay [8] it was 37%.

For the compound `O=C(CC(=O)Nc1ccccc1O)Nc1ccccc1O`, the inhibition in assay [5] turned out to be 17.6%; in assay [6] it was 37%; in assay [7] it was 57.2%; in [8], 23.1%.

On to `O=C(N/N=C/c1ccc(O)cc1O)N/N=C/c1ccc(O)cc1O`, for which the IC50 in assay [17] is 20.6 µM; in [1] it was 26 µM; in [3] it was 26.3 µM; in assay [18], 20.6 µM.

Turning to `C[C@H]1C(=O)c2c(cc(O)c(C3OC(CO)C(O)C(O)C3O)c2O)OC1c1ccc(O)c(O)c1` (stereo not given in full), the 50% inhibitory concentration (IC50) in assay [9] was 103 µM; in assay [10], 125 µM; in [11], 177 µM; in assay [12] it was 47.6 µM; in assay [13] it was 47.4 µM; in [14], 103 µM. In addition, the IC50 was 124 µM in assay [15] and 177 µM in [16].

Take `O=C(CC(O)(c1ccccc1)c1ccc(Cl)cc1)NC(=O)c1ccccc1O` (stereo not given): the IC50 is 101 µM in assay [9]; 237 µM in assay [10]; 182 µM in assay [11]; 142 µM in assay [12]; 141 µM in [13]; 101 µM in [14]. Besides, the 50% inhibitory concentration (IC50) is 238 µM in assay [15] and 182 µM in assay [16].

Regarding `O=C(NCCO)c1cc(Cl)ccc1O`, the inhibition was 2.2% in assay [5], 13.4% in assay [6], 0% in [7] and 0.4% in assay [8].

With `O=C(NCO)c1ccccc1O`, the inhibition in assay [5] is 10.2%; in assay [6] it was 55.2%; in assay [7], 61.5%; in assay [8], 25.8%.

On to `O=C(OCCO)c1ccccc1O`, for which the inhibition in assay [5] stood at 2.6%; in assay [6] it was 18.9%; in assay [7], 17.1%; in [8], 10.9%.

Turning to `O=C1Oc2ccccc2C(O)C1C(c1ccccc1)C1C(=O)Oc2ccccc2C1O` (stereo not given), the IC50 was 43.4 µM in assay [1] and 38.8 µM in [2].

For `COc1cc(N)ccc1C(=O)NC(CCC(=O)O)C(=O)O` (stereo not given), the IC50 in assay [9] was 203 µM; in assay [10], 270 µM; in assay [11], 228 µM; in assay [12] it was 271 µM; in assay [13], 270 µM; in assay [14], 203 µM. In addition, the IC50 in assay [15] was 271 µM; in assay [16] it was 230 µM.

Consider `CCN(CC)CCCC(C)Nc1ccnc2ccc(Cl)nc12` (stereo not given), for which the inhibition in assay [5] is 30.6%; in [6], 56.6%; in assay [7] it was 87.4%; in assay [8], 43.7%.

In the case of `O=C(CC(O)c1cccnc1)CC(O)c1cccnc1` (stereo not given), the inhibition turned out to be 19.1% in assay [5], 43.2% in [6], 48.1% in assay [7] and 22.5% in assay [8].

In the case of `O=C(N/N=C/c1ccccc1O)C(O)(c1ccccc1)c1ccccc1`, the inhibition worked out at 56.7% in assay [5], 74.1% in assay [6], 70.5% in assay [7] and 34.7% in assay [8].

As to `CCC/C=C/C=C/[C@@H]1C[C@@H](O)[C@@H](O)C(=O)[C@H]1CO`, the IC50 in assay [9] is 268 µM; in [10] it was 291 µM; in assay [11], 350 µM; in [12], 135 µM; in assay [13] it was 134 µM; in [14] it was 267 µM. Further, the IC50 in assay [15] was 289 µM; in assay [16], 350 µM.
